The values below come from ChEMBL document CHEMBL4002578, “α-Glucosidase Inhibitors from the Marine-Derived Fungus Aspergillus flavipes HN4-13” (J Nat Prod, 2016).

Structures can show the parent of a compound that is named as a salt. Some results are limits rather than exact numbers.

The nature of data set [1]: Cytotoxicity against human Caco2 cells measured after 72 hrs by MTT assay. Format: cell-based. To be noted: Caco-2 cells. In a few lines:
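Caco-2 viability was measured by MTT, and the median cytotoxic concentration (CC50) was derived.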
Background: Tetrazolium assays rely on reduction of a dye to a coloured formazan, in cell work by metabolically active cells.

Data set [2] has as its system MCF7. Description: Cytotoxicity against human MCF7 cells assessed as growth inhibition at 10 uM measured after 72 hrs by CCK-8 assay relative to control. Format: functional. Conditions: MCF7, 72 h, read-out: GI.
In data set [3] the test system is HepG2. Nature of the data set: Cytotoxicity against human HepG2 cells assessed as growth inhibition at 10 uM measured after 72 hrs by CCK-8 assay relative to control. Format: functional. Conditions: HepG2, 72 h, read-out: GI.
Data set [4] deals with Jurkat. Nature of the data set: Cytotoxicity against human Jurkat cells assessed as growth inhibition at 10 uM measured after 72 hrs by CCK-8 assay relative to control. Type of data set: functional. Conditions: read-out: GI.
The test system of data set [5] is A549. Description: Cytotoxicity against human A549 cells assessed as growth inhibition at 10 uM measured after 72 hrs by CCK-8 assay relative to control. Conditions: A549, 72 h, read-out: GI. Format: functional.
For data set [6], the system named is K562. Nature of the data set: Cytotoxicity against human K562 cells assessed as growth inhibition at 10 uM measured after 72 hrs by CCK-8 assay relative to control. Conditions: K562, 72 h, read-out: GI. Type of data set: functional.
The nature of data set [7]: Inhibition of human alpha-glucosidase expressed in Saccharomyces cerevisiae using p-nitophenyl-alpha-glucopyranoside as substrate pretreated with substrate for 15 mins followed by enzyme addition measured after 15 mins. In a few lines: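 Enzyme from a recombinant gene expressed in Saccharomyces cerevisiae, diluted to 0.2 U/mL in 0.01 M PBS. Compound, at three concentrations in sodium phosphate buffer pH 6.8, was mixed with 2.5 mM pNPG stock and held 15 min at 37 °C. Enzyme was then added for a further 15 min at 37 °C, and absorbance was read at 405 nm. The no-enzyme blank was subtracted, and IC50 was taken as the concentration giving 50% inhibition.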

Data set [8] is described as follows: Selectivity index, ratio of CC50 for human Caco2 cells to IC50 for human alpha-glucosidase expressed in Saccharomyces cerevisiae. In a few lines: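 SI was calculated as Caco-2 CC50 (MTT) divided by the α-glucosidase IC50 from the pNPG assay.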
A short description of data set [9]: Non-competitive inhibition of human alpha-glucosidase expressed in Saccharomyces cerevisiae using varying levels of p-nitophenyl-alpha-glucopyranoside as substrate pretreated with substrate for 15 mins followed by enzyme addition measured after 15 mins by Lineweaver-burk plot analysis.
Data set [10] is described as follows: Competitive inhibition of human alpha-glucosidase expressed in Saccharomyces cerevisiae using varying levels of p-nitophenyl-alpha-glucopyranoside as substrate pretreated with substrate for 15 mins followed by enzyme addition measured after 15 mins by Lineweaver-burk plot analysis.

Consider `CC1(C)CCc2cc(CC3=C(c4ccc(O)cc4)[C@@](O)(C(=O)O)OC3=O)ccc2O1`, for which the CC50 (in general, the concentration at which the toxic effect on the cells reaches its halfway point) at 72 h in data set [1] is more than 800 µM. Also, the inhibition of growth at 10 µM in data set [2], in data set [3], in data set [4], in [5] and in [6] was less than 34% in each case. The half-inhibitory concentration (IC50) – broadly, the concentration that gives 50% inhibition – in data set [7] amounted to 95 µM. In [8], the “Ratio CC50/IC50” value was more than 8.5. For the same compound, the results for the inhibition constant (Ki) in data set [9] and in data set [10] were 4.7 µM and 9.2 µM, respectively.

Regarding `COc1cccc2c1C(=O)c1c(O)c3c(c(O)c1C2=O)C[C@@](O)(C(=O)CO)C[C@@H]3O[C@H]1C[C@H](N)[C@H](O)[C@H](C)O1` [DOXORUBICIN HYDROCHLORIDE], the inhibition of growth at 10 µM in data set [2], in [3], in data set [4], in data set [5] and in data set [6] was less than 34% in each case.

Take `COC(=O)c1cc(O)cc(OC)c1Oc1cc(C)c(Cl)c(O)c1C(=O)O`: the inhibition of growth at 10 µM in data set [2], in data set [3], in [4], in data set [5] and in data set [6] was less than 34% throughout. Also, the IC50 in data set [7] lay in the range of 120 to 1300 µM.

The compound `COC(=O)c1cc(O)cc(OC)c1Oc1c(Cl)c(C)c(Cl)c(O)c1C(=O)O` [GEODIN HYDRATE] showed a CC50 at 72 h in data set [1] of more than 800 µM. Also, the inhibition of growth at 10 µM in data set [2], in data set [3], in [4], in [5] and in data set [6] was less than 34% in each case. Also, the half-maximal inhibitory concentration (IC50) in [7] was 55 µM. Moreover, the “Ratio CC50/IC50” value in data set [8] is on record as more than 15. The values for the Ki in data set [9] and in data set [10] were 5.5 µM and 6.3 µM, respectively.

Compound `COc1cc(O)cc(C(=O)O)c1Oc1cc(C)cc(O)c1C(=O)O` gave a CC50 at 72 h in data set [1] of more than 800 µM. The inhibition of growth at 10 µM in data set [2], in data set [3], in data set [4], in [5] and in data set [6] was less than 34% each time. Besides, in [7], the half-maximal inhibitory concentration (IC50) stood at 9.9 µM. Besides, the “Ratio CC50/IC50” value in [8] was more than 81. For the same compound, the Ki – broadly, a measure of affinity in units of concentration, obtained from inhibition or displacement – in [9] turned out to be 0.6 µM; in data set [10] it was 1.4 µM.

On to `COC(=O)c1cc(O)cc(OC)c1Oc1c(Cl)c(C)c(Cl)c(O)c1C(=O)OC` [METYL DICHLOROASTERRATE], for which, in [1], the CC50 at 72 h is more than 800 µM. In addition, the inhibition of growth at 10 µM in data set [2], in data set [3], in data set [4], in data set [5] and in [6] was less than 34% in each case. The IC50 in [7] was 90 µM. For the same compound, the “Ratio CC50/IC50” value in data set [8] is recorded as more than 8.9. In addition, in [9], the Ki amounted to 2.8 µM.

As to `OC[C@H]1NC[C@H](O)[C@@H](O)[C@@H]1O` [DUVOGLUSTAT], the half-inhibitory concentration (IC50) in data set [7] turned out to be 79 µM.

`COC(=O)[C@]1(Cc2ccc3c(c2)CCC(C)(C)O3)OC(=O)C(O)=C1c1ccc(O)cc1` came in with a CC50 at 72 h in [1] of more than 800 µM. Besides, the inhibition of growth at 10 µM in data set [2], in data set [3], in [4], in data set [5] and in data set [6] was less than 34% each time. The half-maximal inhibitory concentration (IC50) in data set [7] is 37 µM. For the same compound, in [8], the “Ratio CC50/IC50” value is reported as more than 22. The inhibition constant Ki in [9] was found to be 2.1 µM.

`COC(=O)c1cc(O)cc(OC)c1C(=O)c1c(O)c(Cl)c(C)c(Cl)c1O` [DIHYDROGEODIN]: the inhibition of growth at 10 µM in data set [2], in data set [3], in data set [4], in data set [5] and in data set [6] was less than 34% in each case. In addition, the IC50 in [7] was in the range of 120 to 1300 µM.

As for `CC1(C)CCc2cc(CC3OC(=O)C(O)=C3c3ccc(O)cc3)ccc2O1` (configuration not stated), the CC50 at 72 h in data set [1] was more than 800 µM. Besides, the inhibition of growth at 10 µM in [2], in data set [3], in data set [4], in data set [5] and in [6] was less than 34% throughout. For the same compound, the IC50 in data set [7] was 34 µM. Moreover, the “Ratio CC50/IC50” value in data set [8] is listed as more than 24. Also, the inhibitory constant (Ki) in [9] was 0.43 µM.

Take `COC(=O)c1cc(O)cc(OC)c1C(=O)c1c(O)cc(C)c(Cl)c1O`: the inhibition of growth at 10 µM in data set [2], in [3], in [4], in [5] and in data set [6] was less than 34% each time. In addition, the IC50 in data set [7] was in the range of 120 to 1300 µM.

Take `COc1cc(/C=C2\OC(=O)C(c3ccc(O)cc3)=C2O)ccc1O`: the inhibition of growth at 10 µM in data set [2], in [3], in [4], in [5] and in [6] was less than 34% each time. The half-maximal inhibitory concentration (IC50) in data set [7] fell in the range of 120 to 1300 µM.

For `COC(=O)c1cc(O)cc(OC)c1Oc1cc(C)cc(O)c1C(=O)O` [ASTERRIC ACID], the inhibition of growth at 10 µM in [2], in data set [3], in data set [4], in data set [5] and in data set [6] was less than 34% each time.

Turning to `C[C@H]1O[C@H](O[C@H]2[C@H](O)[C@@H](O)[C@@H](O[C@H]3[C@H](O)[C@@H](O)C(O)O[C@@H]3CO)O[C@@H]2CO)[C@H](O)[C@@H](O)[C@@H]1N[C@H]1C=C(CO)[C@@H](O)[C@H](O)[C@H]1O` (some centres not stated) [ACARBOSE], the half-inhibitory concentration (IC50) in data set [7] came to 101 µM.

As to `Cc1c(O)c(O)c(O)c(C=O)c1-c1cc2c(C=O)c(C)c(O)c(O)c2o1`, the CC50 at 72 h in data set [1] is more than 800 µM. Besides, the inhibition of growth at 10 µM in data set [2], in data set [3], in [4], in data set [5] and in [6] was less than 34% in each case. The IC50 in data set [7] came out at 33 µM. The “Ratio CC50/IC50” value in data set [8] is more than 24. For the same compound, the values for the Ki in [9] and in data set [10] were 7.2 µM and 2.5 µM, respectively.

Regarding `Cc1cc(O)c2c(c1)C(=O)c1cc(O)cc(O)c1C2=O` [EMODIN], in [1], the cytotoxic concentration (CC50) at 72 h is more than 800 µM. Also, the inhibition of growth at 10 µM in data set [2], in [3], in [4], in data set [5] and in data set [6] was less than 34% each time. Moreover, the concentration for half-maximal inhibition (IC50) in data set [7] stood at 19 µM. In addition, the “Ratio CC50/IC50” value in [8] is recorded as more than 43. The Ki in data set [9] is 0.79 µM.

Regarding `COC(=O)[C@@]1(O)OC(=O)C(Cc2ccc3c(c2)CCC(C)(C)O3)=C1c1ccc(O)cc1`, the CC50 at 72 h in [1] came to 278 µM. For the same compound, the inhibition of growth at 10 µM in data set [2], in data set [3], in data set [4], in data set [5] and in data set [6] was less than 34% in each case. Further, in data set [7], the half-inhibitory concentration (IC50) turned out to be 57 µM. For the same compound, the “Ratio CC50/IC50” value in data set [8] is reported as 4.8. Also, the Ki in data set [9] amounted to 14 µM; in data set [10], 3.4 µM.

Take `CCOC(=O)[C@@]1(O)OC(=O)C(Cc2ccc3c(c2)CCC(C)(C)O3)=C1c1ccc(O)cc1`: in data set [1], half-maximal cytotoxicity (CC50 at 72 h) was put at 519 µM. Moreover, the inhibition of growth at 10 µM in [2], in data set [3], in data set [4], in [5] and in data set [6] was less than 34% in each case. In addition, the 50% inhibitory concentration (IC50) in data set [7] was found to be 44 µM. Further, in data set [8], the “Ratio CC50/IC50” value came out at 12. Further, the values for the Ki in data set [9] and in [10] were 19 µM and 2.5 µM, respectively.
